UCH37 inh: inhibitors of human UCH37 deubiquitinase, primary screen, biochemical, Ub-AMC cleavage, fluorescence. 330,000 tested, 0.33% active. Ubiquitin carboxyl-terminal hydrolase isozyme L5 (Homo sapiens), Q9Y5K5. AID 588478, 2011. inhibition, % (test concentration not listed). purified proteasome/UCH37;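 active = mean inhibition over replicate wells above about 20%, limit read from the data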;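 note: 0% = compound-free wells with enzyme and 100% = wells lacking proteasome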
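system = Proteasome-associated human UCH37 deubiquitinase | amount = 0.15 nM proteasome as dispensed | medium = pH 7.4 Tris-HCl (50 mM) with ovalbumin, ATP-MgCl2, DTT | incubation = 30 min preincubation with enzyme, 25 min cleavage at room temperature | detection = AMC fluorescence 355/460 nm | read-out basis = percent inhibition | controls = no-proteasome and no-compound wells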
MEKK3 PB1 HTS: modulators of MEKK3-MEK5 PB1 binding, primary screen, biochemical, wildtype MEKK3, multiplex bead flow cytometry, Alexa488-MEK5 | AID 1529, 2009 | binding response (% of control), % at 10 µM | Mitogen-activated protein kinase kinase kinase 3 (Homo sapiens), Q99759 | bead-based flow cytometry, Alexa488-MEK5 binding to MEKK3; actives lie on both sides; 0 = blocked by unlabeled MEK5, 100 = vehicle | 290,000 tested, 1.4% active;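 active = binding response more than 3 SD above or below the average of its plate-row segment, actives on both sides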;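 note: Alexa488 bead fluorescence after subtracting the streptavidin-only scavenger bead signal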
Target sequence (Q99759 whole entry, looked up): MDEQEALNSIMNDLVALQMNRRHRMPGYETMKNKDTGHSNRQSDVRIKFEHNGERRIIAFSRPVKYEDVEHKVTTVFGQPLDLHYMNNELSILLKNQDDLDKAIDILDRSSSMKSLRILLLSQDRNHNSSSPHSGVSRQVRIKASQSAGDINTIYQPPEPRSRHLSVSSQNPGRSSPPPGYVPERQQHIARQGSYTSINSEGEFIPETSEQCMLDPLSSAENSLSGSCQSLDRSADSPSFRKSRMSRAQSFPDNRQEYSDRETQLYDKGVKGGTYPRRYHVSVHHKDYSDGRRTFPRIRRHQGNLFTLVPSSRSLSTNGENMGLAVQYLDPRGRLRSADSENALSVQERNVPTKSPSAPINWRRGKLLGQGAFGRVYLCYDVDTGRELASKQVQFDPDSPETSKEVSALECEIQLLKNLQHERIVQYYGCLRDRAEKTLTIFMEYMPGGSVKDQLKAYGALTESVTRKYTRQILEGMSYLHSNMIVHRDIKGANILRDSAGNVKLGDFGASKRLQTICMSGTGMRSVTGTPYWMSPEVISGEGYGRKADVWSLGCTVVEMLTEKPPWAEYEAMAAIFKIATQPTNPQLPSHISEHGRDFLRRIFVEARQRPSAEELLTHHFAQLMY
T cell modulator: modulators of CD8 T cell-vesicle binding, primary screen, mouse 2C CD8+ T cells, flow cytometry; response (vesicle binding), % at 7 µM; 2C CD8+ T cell-vesicle binding; hits give low values; 330,000 tested, 0.068% active; AID 2052, 2009;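 active = response, share of CD8 T cells binding vesicles, and their 90th percentile fluorescence all below set limits, cut at about 80% in these data, passing the limit was not always enough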;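 note: values below 100% mean blocked vesicle binding to the CD8+ T cells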
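incubation = binding step 1.5 h, 37 °C, antibody labelling 20 min, ice | test system = 2C mouse CD8+ T cells | read-out basis = percent CD8+ FL2 mean versus row control | controls = Peptide-free naked vesicles (low) and QL9 vesicles with 0.7% DMSO vehicle (high) | detection = flow cytometry of vesicle-bound cells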
MEKK2mut PB1 HTS: MEK5 binding signal on mutant MEKK2 PB1, primary screen, biochemical, multiplex bead flow cytometry, Alexa488-MEK5. Alexa488-MEK5 binding to MEKK2 mutant. percent response, % at 10 µM. 290,000 tested, 0.35% active. AID 1530, 2009; in the data active = percent response above about 24%, passing the limit was not always enough
Rce1 inh: yeast Rce1p protease inhibitors, primary screen, biochemical, fluorescence, cell-free homogeneous. yeast membranes, quenched prenylated peptide cleavage fluorescence. 290,000 tested, 0.27% active. calls only. AID 2563, 2010;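 active = fall in fluorescence gain of 50% or more versus controls, with final raw signal at or below 3038400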;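 note: plate controls were neutral control wells for no effect and wells lacking membranes for full effect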
MEKK2wt PB1 HTS: modulators of MEK5 binding to wildtype MEKK2, primary screen, biochemical, multiplex bead flow cytometry, Alexa488-MEK5 | 290,000 tested, 1.1% active | Alexa488-MEK5 binding to MEKK2 WT; actives lie on both sides | binding response (% of control), % at 10 µM | AID 1531, 2009; in the data active = binding response below about 67% or above about 130%
* hit, by the source's call; [ ] = dose if it differs, or a comment. Shown are actives, neighbours in structure and some others; about 2.5% of the full set was active somewhere.

How did CCOC(=O)CC(NC(=O)C(Cc1ccc(N(CCCl)CCCl)cc1)NC(C)=O)C(=O)OCC (configuration not stated) do in these assays?
UCH37 inh: -1.3; MEKK3 PB1 HTS: 103.0; T cell modulator: 32.7*; MEKK2mut PB1 HTS: -9.0; Rce1 inh: inactive; MEKK2wt PB1 HTS: 96.0

What do the screens show for `CCOC(=O)c1c(-c2ccc(OC)cc2)oc2ccc(OC(=O)N(C)C)cc12`?
UCH37 inh: -447.4; MEKK3 PB1 HTS: 105.0; T cell modulator: 267.5; MEKK2mut PB1 HTS: -1.0; Rce1 inh: active; MEKK2wt PB1 HTS: 101.0

What do the screens show for `NC(=O)c1ccc(N=Nc2c(O)[nH]c(=O)[nH]c2=O)cc1`?
MEKK3 PB1 HTS: 100.0; T cell modulator: 288.8; MEKK2mut PB1 HTS: 1.0; Rce1 inh: inactive; MEKK2wt PB1 HTS: 101.0

How did CCCCOc1ccc(CC2C(=O)N(C)C(=O)N(C)C2=O)cc1 do in these assays?
UCH37 inh: 28.8*; MEKK3 PB1 HTS: 99.0; T cell modulator: inactive; MEKK2mut PB1 HTS: -2.0; MEKK2wt PB1 HTS: 101.0

What do the screens show for `Cc1[nH]c2ccccc2c1C=NO`?
UCH37 inh: 0.8

Results for CN1CCN(c2ccc(/C=C3\C(=O)NC(=S)N(c4cccc(Br)c4)C3=O)o2)CC1 ?
UCH37 inh: 21.1*; MEKK3 PB1 HTS: 85.0; T cell modulator: 152.4; MEKK2mut PB1 HTS: -6.0; Rce1 inh: inactive; MEKK2wt PB1 HTS: 85.0

What do the screens show for `NC(=NN=Cc1ccc(-c2ccc(O)c(C(=O)O)c2)o1)N[N+](=O)[O-]`?
UCH37 inh: 21.9*

What do the screens show for `C[n+]1c(-c2ccccc2)cc(CCCCc2cc(-c3ccccc3)[n+](C)c(-c3ccccc3)c2)cc1-c1ccccc1`?
UCH37 inh: -3.3; MEKK3 PB1 HTS: 108.0; T cell modulator: 518.6; MEKK2mut PB1 HTS: 56.0*; Rce1 inh: inactive; MEKK2wt PB1 HTS: 9.0*[inhibitor]

Results for CCc1nc2ccccc2c(=O)n1-c1ccccc1[N+](=O)[O-] ?
UCH37 inh: 0.7; MEKK3 PB1 HTS: 102.0; T cell modulator: 189.7; MEKK2mut PB1 HTS: 11.0; Rce1 inh: inactive; MEKK2wt PB1 HTS: 106.0

Results for COc1ccc(C=NN=C(N)N)cc1 ?
UCH37 inh: 1.9

How did CN1CCN(c2ccc([N+](=O)[O-])c(Sc3nncn3C)c2)CC1 do in these assays?
UCH37 inh: 7.1; MEKK3 PB1 HTS: 102.0; T cell modulator: 318.2; MEKK2mut PB1 HTS: 3.0; Rce1 inh: active; MEKK2wt PB1 HTS: 102.0

What do the screens show for `NC(=NCCCC(NC(=O)CNC(=O)c1ccccc1)C(=O)O)N[N+](=O)[O-]` (configuration not stated)?
UCH37 inh: 3.7

What do the screens show for `CCOc1cc(C=C2C(=O)NC(=O)NC2=O)ccc1OS(=O)(=O)c1ccccc1`?
UCH37 inh: 20.3*; MEKK3 PB1 HTS: 101.0; T cell modulator: 244.2; MEKK2mut PB1 HTS: 0.0; Rce1 inh: inactive; MEKK2wt PB1 HTS: 97.0

How did CN1C(=O)/C(=C\c2ccc(N3CCCCC3)o2)C(=O)NC1=S do in these assays?
UCH37 inh: 21.8*; MEKK3 PB1 HTS: 100.0; T cell modulator: 371.5; MEKK2mut PB1 HTS: -1.0; Rce1 inh: inactive; MEKK2wt PB1 HTS: 98.0

What do the screens show for `CCOc1ccc(C=C2C(=O)NC(=S)NC2=O)cc1OCC`?
UCH37 inh: 1.9

What do the screens show for `O=c1[nH]c(O)c(N=Nc2cc([N+](=O)[O-])ccc2O)c(=O)[nH]1`?
UCH37 inh: 22.7*; MEKK3 PB1 HTS: 96.0; T cell modulator: 125.4; MEKK2mut PB1 HTS: -6.0; Rce1 inh: inactive; MEKK2wt PB1 HTS: 93.0

Results for COc1ccccc1CC1C(=NO)C2CCN1CC2 (configuration not stated) ?
UCH37 inh: 2.8

How did NC(=NN=Cc1ccc(O)cc1O)N[N+](=O)[O-] do in these assays?
UCH37 inh: 17.5

Results for OCCN(CC#CC(O)(c1ccccc1)C1CCCC1)CCO (configuration not stated) ?
UCH37 inh: 32.3*; MEKK3 PB1 HTS: 100.0; T cell modulator: 288.1; MEKK2mut PB1 HTS: 6.0; Rce1 inh: inactive; MEKK2wt PB1 HTS: 104.0

What do the screens show for `CCn1nc(-c2ccccc2)nc2c(=O)n(C)c(=O)nc1-2`?
UCH37 inh: 98.7*; MEKK3 PB1 HTS: 108.0; T cell modulator: 433.0; MEKK2mut PB1 HTS: 11.0; Rce1 inh: inactive; MEKK2wt PB1 HTS: 109.0

Results for O=C(CSC1c2ccccc2-c2ccccc21)NN=Cc1ccccc1 ?
UCH37 inh: 2.8

Results for CN1C(=O)C(Cc2ccsc2)C(=O)N(C)C1=O ?
UCH37 inh: 2.2; MEKK3 PB1 HTS: 106.0; T cell modulator: 137.3; MEKK2mut PB1 HTS: 7.0; Rce1 inh: inactive; MEKK2wt PB1 HTS: 102.0

Results for Cc1cccc(N2C(=O)NC(=O)/C(=C/c3ccc([N+](=O)[O-])o3)C2=O)c1 ?
UCH37 inh: 20.8*; MEKK3 PB1 HTS: 97.0; T cell modulator: 339.2; MEKK2mut PB1 HTS: 0.0; MEKK2wt PB1 HTS: 95.0

How did CCCCc1nc2ccccc2c(=O)n1-c1ccccc1[N+](=O)[O-] do in these assays?
UCH37 inh: 23.7*; MEKK3 PB1 HTS: 97.0; T cell modulator: 406.5; MEKK2mut PB1 HTS: 1.0; Rce1 inh: inactive; MEKK2wt PB1 HTS: 97.0

Results for COC(=O)C1C2c3ccccc3OC1(C)N=c1sc(=Cc3cnn(C)c3C)c(=O)n12 (configuration not stated) ?
UCH37 inh: 2.0

How did COc1ccc(-c2cc(-c3ccccc3)[n+](C)c(-c3ccccc3)c2)cc1 do in these assays?
UCH37 inh: -20.1; MEKK3 PB1 HTS: 103.0; T cell modulator: 190.9; MEKK2mut PB1 HTS: -1.0; Rce1 inh: inactive; MEKK2wt PB1 HTS: 99.0

What do the screens show for `Cc1cccc(N2C(=O)NC(=O)/C(=C\C=C\c3ccco3)C2=O)c1`?
UCH37 inh: 1.3; MEKK3 PB1 HTS: 99.0; T cell modulator: 64.9; MEKK2mut PB1 HTS: -3.0; Rce1 inh: inactive; MEKK2wt PB1 HTS: 94.0

Results for CCCCCCn1c(O)c(C=Nc2ccccc2N2CCOCC2)c(=O)[nH]c1=S ?
UCH37 inh: -8.7; MEKK3 PB1 HTS: 101.0; T cell modulator: 135.7; MEKK2mut PB1 HTS: 24.0; Rce1 inh: inactive; MEKK2wt PB1 HTS: 29.0*

What do the screens show for `CN1CCN(c2ccc([N+](=O)[O-])c(Sc3ccccn3)c2)CC1`?
UCH37 inh: 12.5; MEKK3 PB1 HTS: 91.0; T cell modulator: 256.9; MEKK2mut PB1 HTS: -7.0; Rce1 inh: inactive; MEKK2wt PB1 HTS: 96.0
